Entries after “also recorded” stand apart in the source; their conditions may differ. Like-named read-outs stand apart in the source and are kept apart here.
Tests used:
[1] = system: T. cruzi intracellular amastigotes; assay: Drug test on intracellular amastigotes of T. cruzi; format: cell-based, Trypanosoma cruzi; details: 72 h; for inhibition of T. cruzi amastigote numbers (highest reduction): concentration not given; for IC50: Trypanosoma cruzi, Vero; for antitrypanosomal activity on T. cruzi: data not shown
Method in brief: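 Gamma-irradiated (2200 rad) Vero cells, 3.6 × 10^4/well, plated overnight at 37 °C, 5% CO2. […] Serial dilutions added for 72 h, in quadruplicate, with benznidazole 2 μM as control. Fluorescence read at Ex 544/Em 612 nm. Inhibition versus infected untreated wells; IC50 from sigmoidal variable-slope fit.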

[2] = system: P. falciparum 3D7 intraerythrocytic stage; assay: P. falciparum growth inhibition assay; format: cell-based, Plasmodium falciparum; details: for IC50: 3D7, 48 h, read-out: IC50 P. falciparum
Method in brief: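 Sorbitol-synchronized 3D7 rings in RBCs at 3% hematocrit, 0.8% parasitemia. Exposed 48 h at 37 °C (5% CO2, 2% O2, 93% N2), in triplicate. Chloroquine 80 nM as reference. Parasitemia measured by flow cytometry after SYTO 11 staining, with uninfected and untreated infected controls. Values standardized to chloroquine; inhibition versus untreated; IC50 from sigmoidal variable-slope fit.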

[3] = system: T. brucei brucei 427 strain, bloodstream stage; assay: Screening of drugs against T. brucei; format: cell-based, Trypanosoma brucei brucei; details: for IC50: Trypanosoma brucei
Method in brief: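 Strain 427 bloodstream forms in HMI-9 were pelleted (900 g, 10 min) and seeded at 5 × 10^5/well in warm medium with serial dilutions, in triplicate. Suramin 100 μM as positive control. After 24 h, Alamar Blue added and incubated 4 h at 37 °C. Fluorescence read at Ex 530/Em 590 nm. Inhibition versus untreated; IC50 from sigmoidal variable-slope fit.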

[4] = system: L. infantum promastigotes; assay: Anti-L. infantum promastigotes drug test; format: cell-based, Leishmania infantum; details: 48 h; for parasite-killing effect on promastigotes: data not shown
Method in brief: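 Promastigotes from a 4-day culture, 1 × 10^5/well, exposed to increasing concentrations for 48 h at 26 °C. Amphotericin B 0.25 μM as positive control. Cells lysed (1% Triton X-100, 2.9% sodium citrate), then 5 mM p-nitrophenyl phosphate added for 2 h at 37 °C. Stopped with 1 N NaOH and read at OD 405 nm. Inhibition calculated versus untreated controls.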

[5] = ref Barnard et al., 1993; cited from earlier work
[6] = system: L. infantum intra-macrophage amastigotes; assay: Drug test on L. infantum intra-macrophage amastigotes; format: cell-based, Leishmania infantum; details: for decrease of number of intracellular amastigotes / reduction of percentage of infected macrophages: highest non-cytotoxic dose; for IC50: Leishmania infantum, U-937, 48 h, read-out: IC50 (parasite-killing activity, L. infantum intracellular amastigotes)
Method in brief: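 U937 cells were PMA-differentiated (50 nM, 48 h) and infected with 6-day metacyclic promastigotes at 10:1 for 24 h, then washed. Infected cells (5 × 10^4) were treated for 48 h in chamber slides, in duplicate, at concentrations non-toxic to macrophages (MTT, 48 h). Meglumine antimoniate 273 μM as control. Methanol-fixed, Giemsa-stained; 200 cells counted for infected macrophages and amastigotes.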

[7] = ref Schaefer et al., 2012; cited from earlier work
T. brucei [8] = details: ref Barnard et al., 1993; cited from earlier work
BS forms of T.brucei = details: read-out: IC50 BS forms of T.brucei; ref Chambers et al., 2008; cited from earlier work
T. cruzi epimastigotes = details: read-out: IC50 T. cruzi epimastigotes; ref Turrens, 1986; cited from earlier work
[9] = system: L. mexicana promastigotes; details: concentrations as high as 0.5 mM; ref Turrens and Cazzulo, 1987; cited from earlier work
T. brucei [10] = details: read-out: IC50 T. brucei; different T. brucei strain; ref Barquilla et al., 2008; cited from earlier work
[11] = read-out: IC50 T. cruzi intracelular amastigotes
[12] = 24 h, read-out: IC50 T. brucei Bloodstream stage
[13] = 24 h, read-out: IC50 T. brucei brucei
[14] = read-out: IC50 T. cruzi amastigotes

O=CC[C@@H](O)[C@H](O)[C@H](O)CO [2DG, 2-deoxy-D-glucose]
inhibition of T. cruzi amastigote numbers (highest reduction) [1]: 89.3% | IC50 [1, 11]: 7270 ± 0.47 µM | P. falciparum growth inhibition ([2]; 48 h): growth inhibition values close to those obtained by CQ | parasite-killing activity on T. brucei ([3]; 24 h): No parasite-killing activity was detected | parasite-killing effect on promastigotes ([4]; 0.2 mM): slight parasite-killing effect

O=C(O)C(=O)CBr [3BP, 3-bromopyruvic acid]
toxicity in humans [5]: toxicity in humans | antitrypanosomal activity on T. cruzi [1]: did not show consistent antitrypanosomal activity; also recorded: no efficacy | P. falciparum growth inhibition ([2]; 48 h): slight effect on parasite growth inhibition; also recorded: no efficacy | decrease of number of intracellular amastigotes ([6]; 75 μM, 48 h): 78.3% | reduction of percentage of infected macrophages ([6]; 75 μM, 48 h): 48.4% | IC50 [6]: 24.9 µM | safety in rodents [7]: apparently being safe in rodents, where only a reduction in body weight was recorded | concentration inhibiting motility and growth of T. brucei (T. brucei [8]): 13.4 µM | parasite-killing activity on T. brucei ([3]; 24 h, concentration not given): 93.2% | IC50 [3, 12]: 76.6 µM | IC50 [3, 13]: 76.6 µM | parasite-killing effect on promastigotes ([4]; 37 μM): slight parasite-killing effect

C[C@@H]1[C@H](O)[C@@H](C)/C=C/C=C/C=C/C=C/C=C/C=C/C=C/[C@H](O[C@@H]2O[C@H](C)[C@@H](O)[C@H](N)[C@@H]2O)C[C@@H]2O[C@](O)(C[C@@H](O)C[C@@H](O)[C@H](O)CC[C@@H](O)C[C@@H](O)CC(=O)O[C@H]1C)C[C@H](O)[C@H]2C(=O)O [AmB, amphotericyn B]
survival rate of L. infantum promastigotes ([4]; 0.25 μM): 36%

CCN(CC)CCCC(C)Nc1ccnc2cc(Cl)ccc12 (stereo not drawn) [CQ, chloroquine]
inhibition at 0.08 µM ([2]; Plasmodium falciparum, 3D7, read-out: parasite growth inhibition): > 90%

O=C(O)C(Cl)Cl [DCA, dichloroacetic acid]
IC50 [1, 14]: 25800 µM | IC50 [1, 11]: 25800 ± 59 µM | inhibition of T. cruzi amastigotes, highest value ([1]; high concentrations (up to 100 mM)): 74.1% | P. falciparum growth inhibition ([2]; 48 h): growth inhibition values close to those obtained by CQ | decrease of number of intracellular amastigotes ([6]; 25 mM, 48 h): 90.7% | reduction of percentage of infected macrophages ([6]; 25 mM, 48 h): 74.4% | IC50 [6]: 632 µM | concentration achieving complete clearance of cultured T. brucei brucei ([3]; 24 h): 12.5 mM | IC50 [3, 12]: 1240 µM | effect on L. infantum promastigote survival [4]: did not detectably impair

O=C(O)c1nn(Cc2ccc(Cl)cc2Cl)c2ccccc12 [LND, lonidamine]
IC50 (BS forms of T.brucei): 50 µM | inhibition of T. cruzi amastigote numbers (highest reduction) [1]: 99.4% | IC50 [1, 14]: 82.4 µM | IC50 [1, 11]: 82.4 µM | IC50 (T. cruzi epimastigotes): 80 µM | concentration of peak antimalarial activity ([2]; 48 h): 300 µM | IC50 ([2]; Plasmodium falciparum): 209 µM | effect on L. mexicana promastigotes [9]: only a leishmaniostatic effect was observed | parasite-killing activity on T. brucei ([3]; 24 h, concentration not given): 97.7% | IC50 [3, 12]: 26.8 µM | IC50 [3, 13]: 26.8 µM | effect on L. infantum promastigote survival [4]: did not detectably impair; also recorded: no effect was detected

CN(C)C(=N)N=C(N)N [MET, metformin]
IC50 [1, 14]: 18500 µM | IC50 [1, 11]: 18500 ± 18 µM | P. falciparum growth inhibition ([2]; 48 h): growth inhibition values close to those obtained by CQ | parasite elimination, T. brucei ([3]; 20 mM, 24 h): 57% | IC50 [3, 12]: 17300 ± 15 µM | effect on L. infantum promastigote survival [4]: did not detectably impair

CO[C@H]1C[C@@H]2CC[C@@H](C)[C@@](O)(O2)C(=O)C(=O)N2CCCC[C@H]2C(=O)O[C@H]([C@H](C)C[C@@H]2CC[C@@H](O)[C@H](OC)C2)CC(=O)[C@H](C)/C=C(\C)[C@@H](O)[C@@H](OC)C(=O)[C@H](C)C[C@H](C)/C=C/C=C/C=C/1C [SIR, sirolimus]
antitrypanosomal activity on T. cruzi [1]: did not show consistent antitrypanosomal activity; also recorded: did not affect the viability | P. falciparum growth inhibition ([2]; 48 h): growth inhibition values close to those obtained by CQ | IC50 ([2]; Plasmodium falciparum): ~2.5 µM | effect on parasite burden and infected macrophages ([6]; 10 μM, data not shown): modest increase of the parasite burden and number of infected macrophages | anti-parasitic effect on L. infantum intra-macrophage amastigotes ([6]; 48 h, data not shown): did not show any parasiticidal effect; also recorded: increase of parasite load | IC50 (T. brucei [10]): 0.152 µM | concentration achieving complete clearance of cultured T. brucei brucei ([3]; 24 h): 0.00685 mM | IC50 [3, 12]: 2.14 µM | effect on L. infantum promastigote survival [4]: did not detectably impair

Cc1ccc(C(=O)Nc2ccc(S(=O)(=O)O)c3cc(S(=O)(=O)O)cc(S(=O)(=O)O)c23)cc1NC(=O)c1cccc(NC(=O)Nc2cccc(C(=O)Nc3cc(C(=O)Nc4ccc(S(=O)(=O)O)c5cc(S(=O)(=O)O)cc(S(=O)(=O)O)c45)ccc3C)c2)c1 [SUR, suramin]
parasite clearance, T. brucei ([3]; 100 μM, control drug): 96%

— PMC7452664 (International Journal for Parasitology: Drugs and Drug …, 2020)
